One series has as its system CYP. The experiment in a line: CYP inhibition profile. The format is in vitro ADME.
In a further series the target is T1, GlyT1 (Homo sapiens, UniProt P48067).
T1 sequence (P48067 1-706): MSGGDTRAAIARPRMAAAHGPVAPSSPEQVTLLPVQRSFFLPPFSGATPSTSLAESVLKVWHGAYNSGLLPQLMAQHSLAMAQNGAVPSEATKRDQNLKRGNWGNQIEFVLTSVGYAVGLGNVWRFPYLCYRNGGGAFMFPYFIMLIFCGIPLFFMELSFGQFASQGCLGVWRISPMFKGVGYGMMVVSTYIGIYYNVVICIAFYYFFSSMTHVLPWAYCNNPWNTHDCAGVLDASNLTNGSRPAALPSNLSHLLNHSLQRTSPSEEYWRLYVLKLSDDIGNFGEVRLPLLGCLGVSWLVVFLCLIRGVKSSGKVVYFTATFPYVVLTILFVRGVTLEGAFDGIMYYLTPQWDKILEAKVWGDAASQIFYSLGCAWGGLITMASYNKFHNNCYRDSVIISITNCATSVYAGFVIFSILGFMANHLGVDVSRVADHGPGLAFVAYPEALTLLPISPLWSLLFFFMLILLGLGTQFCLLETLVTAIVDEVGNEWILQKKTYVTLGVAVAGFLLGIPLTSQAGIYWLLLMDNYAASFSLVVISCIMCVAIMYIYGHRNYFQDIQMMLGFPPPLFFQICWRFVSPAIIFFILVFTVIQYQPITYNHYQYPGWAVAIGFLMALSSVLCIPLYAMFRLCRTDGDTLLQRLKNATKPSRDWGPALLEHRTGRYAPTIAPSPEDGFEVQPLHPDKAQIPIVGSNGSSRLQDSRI
The experiment in a line: Enzyme kinetics of [14C]-glycine transport. The format is biochemical. The note with it: [14C]-glycine transport kinetics; 120 nM 12b in Fig. 3. The essentials:
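Saturation curves of [14C]-glycine transport were run with either vehicle or 120 nM test compound. Inhibition mode relative to glycine was assessed from an Eadie-Hoffstee plot of the transport data.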

By IC50 is commonly meant the point on the concentration scale where inhibition reaches its midpoint. For the compound `Cn1cnc(S(=O)(=O)N2CC3CCC(NC(=O)c4ccc(Cl)cc4Cl)C3C2)c1` (stereo not drawn) [Compound 12a], the half-inhibitory concentration (IC50) in the series with CYP was > 10 µM.

Consider `Cn1cnc(S(=O)(=O)N2CC3CCC(NC(=O)c4ccccc4C(F)(F)F)C3C2)c1` (stereo not drawn) [Compound 12b], for which the “Mechanism of GlyT1 inhibition with respect to glycine” value on GlyT1 is “competitively inhibits”. Consider `Cn1cnc(S(=O)(=O)N2CC(C(NC(=O)c3ccc(Cl)cc3Cl)c3ccccn3)C2)c1` (stereo not drawn) [Compound 27c], for which the IC50 in the series with CYP was > 10 µM.

The values above are taken from article PMC3951244 (Bioorganic & medicinal chemistry letters, 2014).
